Bioassay records (PubChem)
Hits are enriched below; roughly 5.9% of the tested compounds scored in any of these assays.
Pf Dd2 growth – P. falciparum Dd2 growth inhibition. SYBR Green, 72 h; active compounds read low. activity change, % at 10 µM. hit rate 2.3% among 94,000. AID 1159554; in the data active = activity change below about -80%; inconclusive = no clear call, values can overlap the other calls
GASC1 inh – KDM4C (human) demethylase inhibition | GST-KDM4C 2-372, H3K9me3 peptide, LANCE TR-FRET | inhibition, % at 12.5 µM | hit rate 0.15% among 96,000 | AID 720574;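 active = mean replicate inhibition above about 25%, with at least 55% of replicates also reaching it, limit read from the data, passing the limit was not always enough; inconclusive = only one of those two conditions met; inactive = neither condition met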
Target sequence (Q9H3R0 2-372 limits assumed): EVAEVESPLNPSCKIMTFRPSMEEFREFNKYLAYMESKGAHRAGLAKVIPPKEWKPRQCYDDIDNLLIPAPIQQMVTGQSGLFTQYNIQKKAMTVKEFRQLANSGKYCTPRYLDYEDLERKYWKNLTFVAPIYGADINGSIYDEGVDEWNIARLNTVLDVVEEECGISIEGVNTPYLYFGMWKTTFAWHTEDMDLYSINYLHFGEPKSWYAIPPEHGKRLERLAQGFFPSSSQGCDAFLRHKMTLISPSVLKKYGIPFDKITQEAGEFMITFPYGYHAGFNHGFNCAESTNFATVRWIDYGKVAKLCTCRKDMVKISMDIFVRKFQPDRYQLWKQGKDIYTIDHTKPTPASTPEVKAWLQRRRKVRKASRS
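Assay system: GST-GASC-1 enzyme fragment 2-372 | Amount: 10 nM enzyme | Medium: HEPES buffer, pH 7.5, plus ascorbate | Reagent: H3K9me3 peptide substrate, Fe(II), 2-oxoglutarate | Doses: Single-point compound screen | Incubation: 30 min demethylation and 1 h detection at room temperature | Measured by: LANCE TR-FRET, excitation 340 nm, emissions 618 and 671 nm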
IDH1 mut inh – IDH1 R132H (human) inhibition | IDH1 R132H reductase, diaphorase/resazurin fluorescence, 60 min | inhibition, % at 10 µM | AID 624101 | hit rate 0.18% among 70,000 | O75874; in the data active = inhibition above about 34%; inconclusive = no clear call, values can overlap the other calls; inactive = below about 11%;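 note: 0% = DMSO and 100% = no enzyme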
T cruzi growth-1 – inhibitors of T. cruzi proliferation. T. cruzi beta-gal in NIH3T3, GalScreen luminescence, 90 h. inhibition, % at 8.34 µM. hit rate 5.9% among 77,000. AID 624255;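 active = mean inhibition above about 93%, with at least 55% of replicates each passing it, limit read from the data, passing the limit was not always enough; inconclusive = only one of those two conditions holds; inactive = neither condition holds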
T cruzi growth-2 – blocks T. cruzi growth in NIH3T3 host cells; inhibition, % at 8.35 µM; shares compounds with T cruzi growth-1; AID 651739; hit rate 72% among 5,600; T. cruzi beta-gal in NIH3T3, GalScreen luminescence, 90 h;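 active = mean replicate inhibition above about 95% and at least 55% of replicates individually reaching it, limit read from the data; inconclusive = only one of the two criteria is met; inactive = neither criterion is met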
T cruzi growth-3 – blocks T. cruzi growth in NIH3T3 host cells; T. cruzi beta-gal in NIH3T3, GalScreen luminescence, 90 h; hit rate 21% among 5,600; inhibition, % at 2.09 µM; shares compounds with T cruzi growth-1;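 active = mean inhibition above about 95%, with at least 55% of replicates also reaching it, limit read from the data; inconclusive = meets just one of the two conditions; inactive = meets neither condition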;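 note: plate controls were neutral control median for no effect and positive control median for full effect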
NIH3T3 tox – cytotoxicity in mouse NIH/3T3 fibroblasts | shares compounds with T cruzi growth-1 | NIH/3T3 viability, CellTiter-Glo ATP luminescence, 90 h | cytotoxicity (signal decrease), % at 8.35 µM | hit rate 14% among 5,600 | AID 651742;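 active = mean signal decrease across replicates above about 35% based on untreated-well scatter, with enough replicates individually passing, limit read from the data; inconclusive = no rule stated though some were filed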;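 note: 0% = median of neutral control wells and 100% = median of positive control wells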
3T3 cytotox 2 – kills mouse NIH/3T3 fibroblasts | shares compounds with T cruzi growth-1 | inhibition, % at 24.9 µM | NIH/3T3 viability, CellTiter-Glo ATP luminescence, 90 h | hit rate 56% among 5,600;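 active = mean loss of cell viability signal at or above a set limit, and enough replicates individually reaching it; inconclusive = meets only the mean limit or only the replicate share; inactive = meets neither condition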;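 note: 0% = median of neutral control wells and 100% = median of positive control wells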
Numbers without * were called inactive; ? = inconclusive; . = not tested or not shown.

SMILES | Pf Dd2 growth | GASC1 inh | IDH1 mut inh | T cruzi growth-1 | T cruzi growth-2 | T cruzi growth-3 | NIH3T3 tox | 3T3 cytotox 2
C[C@H](CO)N1C[C@H](C)[C@H](CN(C)Cc2ccccc2)Oc2cc(C#Cc3ccccn3)ccc2S1(=O)=O | -78 | -6 | 0 | 107* | 109* | 90 | 4 | -7
COc1ccccc1-c1ccc2c(c1)O[C@@H](CN(C)C)[C@@H](C)CN([C@@H](C)CO)S2(=O)=O | -24 | 2 | 1 | 22 | . | . | . | .
O=C(c1ccc(F)cc1)N1CCCCN2[C@@H](CO)[C@@H](c3ccc(C#CC4(O)CCCC4)cc3)[C@@H]2C1 | 2 | 0 | . | ? | 80 | 4 | -4 | 5
C[C@@H]1CN([C@H](C)CO)C(=O)c2cc(NC(=O)C3CCCCC3)ccc2O[C@@H](C)CCCCO[C@H]1CN(C)Cc1ccccc1 | -56 | 8 | . | 99 | . | . | . | .
C[C@H](CO)N1C[C@H](C)[C@H](CN(C)Cc2ccc(Cl)c(Cl)c2)Oc2ccc(NC(=O)CCCCCC(=O)Nc3ccccc3N)cc2C1=O | -27 | -3 | . | 97* | 103* | 102* | 11 | 32*
COc1ccc(S(=O)(=O)N(C)C[C@@H]2OCCCC[C@@H](C)Oc3ccc(NC(=O)Nc4ccc(C(F)(F)F)cc4)cc3C(=O)N([C@@H](C)CO)C[C@H]2C)cc1 | -75 | 0 | . | 90 | . | . | . | .
Cc1ccc(S(=O)(=O)N(C)C[C@@H]2OCCCC[C@@H](C)Oc3ccc(NC(=O)NC4CCCCC4)cc3C(=O)N([C@H](C)CO)C[C@H]2C)cc1 | -81* | 0 | -1 | 99* | 109* | 71 | -20 | -19
O=C(CCCOc1ccc(Cl)cc1Cl)Nc1ccccc1[N+](=O)[O-] | . | . | 0 | . | . | . | . | .
OC[C@H]1Nc2ccc(-c3cccc(F)c3)cc2[C@H]2[C@@H]1CCN2Cc1ccncc1 | -47 | 5 | . | 106* | 104* | 74 | 21 | 92*
C[C@@H]1CCCCO[C@@H](CN(C)Cc2ccc(Cl)c(Cl)c2)[C@H](C)CN([C@@H](C)CO)C(=O)c2cc(NC(=O)Nc3ccc(F)cc3)ccc2O1 | -53 | 1 | 1 | 104* | 101* | 117* | 5 | 18
COc1ccc(OC(C)C(=O)Nc2ccccc2C#N)cc1 (stereo not drawn) | . | . | 0 | . | . | . | . | .
O=C(CCCCCCC(=O)Nc1ccccc1O)N/N=C/c1cc(Br)ccc1O | . | . | 0 | . | . | . | . | .
CCCN(C)C[C@@H]1Oc2cc(C#CCC(C)C)ccc2S(=O)(=O)N([C@@H](C)CO)C[C@@H]1C | -26 | 0 | -1 | 108* | 110* | 110* | 14 | 104*
N#C[C@@H]1[C@H](c2ccccc2)[C@@H](CO)N1C(=O)Cc1ccccc1 | 13 | -1 | . | 109* | 6 | -7 | -7 | 1
COCC(=O)N(C)C[C@H]1Oc2ncc(C#CC(C)(C)O)cc2C(=O)N([C@H](C)CO)C[C@H]1C | 22 | 0 | 0 | -80 | . | . | . | .
COCC(=O)N1C[C@H](C)[C@H](OC)CN(C)C(=O)c2ccc(NC(=O)Nc3ccccc3)cc2OC[C@H]1C | 0 | . | . | . | . | . | . | .
O=C1c2ccccc2C2=Nc3ccccc3SC(c3ccsc3)C12 (stereo not drawn) | . | . | 0 | . | . | . | . | .
C[C@H](CO)N1C[C@H](C)[C@@H](CN(C)Cc2ccc(C(=O)O)cc2)Oc2c(NC(=O)c3nc4ccccc4s3)cccc2C1=O | 9 | 0 | -10 | 42 | . | . | . | .
C[C@@H]1CN([C@@H](C)CO)C(=O)Cc2cc(N(C)C)ccc2O[C@H]1CN(C)Cc1ccc(C(=O)Nc2ccccc2N)cc1 | -59 | 0 | 0 | 96* | 106* | ? | 41* | 82*
O=S(=O)(c1ccccc1)N1CCCCN2[C@H](CO)[C@H](c3ccc(C#Cc4cccnc4)cc3)[C@@H]2C1 | -63 | 0 | . | 102* | 107* | 68 | 8 | 35*
C/C=C/c1ccc([C@@H]2[C@@H](CNC(=O)CC3CC3)N(C(C)=O)[C@H]2CO)cc1 | 4 | -1 | . | 27 | . | . | . | .
C[C@@H]1CN([C@@H](C)CO)C(=O)c2cc(C#CCc3ccccc3)cnc2O[C@H]1CN(C)Cc1cccc(F)c1 | -57 | 3 | -1 | 97* | 111* | 94 | -7 | 104*
Cc1c(Cl)cccc1NC(=O)CN(c1ccccc1Br)S(C)(=O)=O | . | . | 1 | . | . | . | . | .
C[C@@H]1CCCCO[C@@H](CN(C)S(=O)(=O)c2ccccc2)[C@@H](C)CN([C@H](C)CO)C(=O)c2cc(NS(=O)(=O)c3ccc(Cl)cc3)ccc2O1 | -34 | 0 | . | 63 | . | . | . | .
C[C@H](CO)N1C[C@H](C)[C@H](CN(C)Cc2cccc(F)c2)Oc2cc(C#Cc3ccccn3)ccc2S1(=O)=O | -79 | -8 | . | 124* | 103* | 103* | -17 | -20
SMILES | Pf Dd2 growth | GASC1 inh | IDH1 mut inh | T cruzi growth-1 | T cruzi growth-2 | T cruzi growth-3 | NIH3T3 tox | 3T3 cytotox 2
CCC(=O)N1CC[C@@H]2[C@H]1c1cc(-c3cccc(OC)c3)ccc1N(C)[C@@H]2CO | 2 | 0 | . | 105* | 104* | 108* | 27 | 15
O=S(=O)(c1ccccc1)N1CCCCN2[C@H](C1)[C@H](c1ccc(C#CC3CCCC3)cc1)[C@@H]2CO | -1 | 11 | . | 93 | . | . | . | .
C[C@H]1CN([C@@H](C)CO)S(=O)(=O)c2ccc(C3=CCCC3)cc2O[C@H]1CN(C)Cc1ccccc1F | -44 | -3 | 0 | 94 | . | . | . | .
C/C=C/c1ccc([C@H]2[C@@H](CO)N3CCCCN(C(=O)C4CCCC4)C[C@@H]23)cc1 | -10 | 1 | . | 107* | 108* | 86 | 1 | 5
Cc1ccc(S(=O)(=O)N2CC[C@@H]3[C@@H](CO)N(C)c4ccc(-c5cccc(C#N)c5)cc4[C@@H]32)cc1 | -7 | -19 | . | 93 | . | . | . | .
CCc1ccc(NC(=O)CN(C)S(=O)(=O)c2ccc3ccccc3c2)cc1 | . | . | 0 | . | . | . | . | .
Cc1ccc(-c2ccc3c(c2)O[C@H](CN(C)Cc2ccc(F)cc2)[C@@H](C)CN([C@H](C)CO)S3(=O)=O)cc1 | -66 | 0 | 0 | 98* | 102* | 100* | 46* | 104*
COC(/C=C/C(OC(C)=O)C(C)OC(C)=O)C(O)C1CC=CC(=O)O1 (stereo not drawn) | . | . | -1 | . | . | . | . | .
O=C(CCCCCC(=O)Nc1ccccc1O)N/N=C/c1ccc(S(=O)(=O)O)o1 | . | . | 0 | . | . | . | . | .
CN1[C@H](C(=O)NCc2ccccc2F)[C@@H](CO)[C@@H]2Cn3c(ccc(C4=CCCC4)c3=O)[C@@H]21 | . | 2 | . | 58 | . | . | . | .
O=C(c1cnccn1)N1CC[C@@H]2[C@H]1c1cc(-c3cccc(F)c3)ccc1N[C@@H]2CO | 10 | 0 | . | 101* | 104* | 74 | 26 | 41*
C[C@H](CO)N1C[C@H](C)[C@H](CN(C)Cc2ccccc2)Oc2ncc(C#CC3(O)CCCC3)cc2C1=O | -4 | 1 | -1 | 102* | 46 | 42 | 10 | 19
